The results in this text go back to ChEMBL document CHEMBL1157361, “Steady-state disposition of the nonpeptidic protease inhibitor tipranavir when coadministered with ritonavir” (Antimicrob Agents Chemother, 2007).

Data set [1] is described as follows: Biodistribution in healthy human feces assessed as Tipranavir hydroxyl metabolite H-1 level at 500 mg, po twice daily coadministered with ritonavir 200 mg, po twice daily for 21 days with additional single dose of 551 mg, po on day 7. In kind it is ADME, organism-based. To be noted: in vivo, 504 h. A digest of the protocol: (§1)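 Healthy male nonsmoking volunteers (9 completed) on TPV 500 mg + RTV 200 mg orally twice daily. On day 7, after a light snack 60 min earlier, they took 500 mg [14C]TPV (90 µCi) + 200 mg RTV and fasted 4 h; unlabelled dosing then resumed to day 20. Samples were stored at about –20°C until analysis.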

Data set [2] is described as follows: Biodistribution in healthy human excreta assessed as Tipranavir hydroxyl metabolite H-1 level at 500 mg, po twice daily coadministered with ritonavir 200 mg, po twice daily for 21 days with additional single dose of 551 mg, po on day 7. The class given is ADME, organism-based. The conditions noted are these: in vivo, 504 h. A digest of the protocol: as §1
Data set [3] can be described thus: Biodistribution in healthy human assessed as radioactive drug dose recovery in feces at 500 mg, po twice daily coadministered with ritonavir 200 mg, po twice daily for 21 days with additional single dose of 551 mg, po on day 7. The class given is ADME, organism-based. The conditions noted are these: in vivo, 504 h. A digest of the protocol:
as §1

Data set [4] relates to Homo sapiens. Briefly: Volume of distribution ( 0 to 12 hrs) in healthy human blood at 500 mg, po twice daily coadministered with ritonavir 200 mg, po twice daily for 21 days with additional single dose of 551 mg, po on day 7. In kind it is ADME, organism-based. To be noted: in vivo. In outline:
as §1

The test system of data set [5] is Homo sapiens. Briefly: Cmax ( 0 to 12 hrs) in healthy human plasma at 500 mg, po twice daily coadministered with ritonavir 200 mg, po twice daily for 21 days with additional single dose of 551 mg, po on day 7. In kind it is ADME, organism-based. Set-up: dose 500 mg, route oral. To be noted: in vivo. A digest of the protocol:
as §1

The test system of data set [6] is Plasma. Briefly: Biodistribution in healthy human plasma assessed as Tipranavir glucuronidation conjugate H-3 level at 500 mg, po twice daily coadministered with ritonavir 200 mg, po twice daily for 21 days with additional single dose of 551 mg, po on day 7 measured 3 hrs postdose. To be noted: in vivo. The class given is ADME, organism-based. In outline: as §1

A short description of data set [7]: Biodistribution in healthy human sexcreta assessed as Tipranavir glucuronidation conjugate H-3 level at 500 mg, po twice daily coadministered with ritonavir 200 mg, po twice daily for 21 days with additional single dose of 551 mg, po on day 7. The class given is ADME, organism-based, Excreta. To be noted: in vivo, 504 h. In outline:
as §1

For data set [8], the system named is Homo sapiens. Briefly: Volume of distribution ( 0 to infinity) in healthy human blood at 500 mg, po twice daily coadministered with ritonavir 200 mg, po twice daily for 21 days with additional single dose of 551 mg, po on day 7. The class given is ADME, organism-based. The conditions noted are these: in vivo, 504 h. A digest of the protocol: as §1
Data set [9] concerns Homo sapiens. Briefly: Biodistribution in healthy human assessed as radioactive drug dose recovery at 500 mg, po twice daily coadministered with ritonavir 200 mg, po twice daily for 21 days with additional single dose of 551 mg, po on day 7. In kind it is ADME, organism-based. To be noted: in vivo, 504 h. In outline:
as §1

Data set [10] relates to Homo sapiens. Briefly: Tlast ( 0 to infinity) in healthy human blood at 500 mg, po twice daily coadministered with ritonavir 200 mg, po twice daily for 21 days with additional single dose of 551 mg, po on day 7. In kind it is ADME, organism-based. The conditions noted are these: in vivo, 504 h. A digest of the protocol: as §1
Data set [11] in a line: Biodistribution in healthy human feces assessed as Tipranavir oxidation metabolite H-2 level at 500 mg, po twice daily coadministered with ritonavir 200 mg, po twice daily for 21 days with additional single dose of 551 mg, po on day 7. The class given is ADME, organism-based. To be noted: in vivo, 504 h. A digest of the protocol:
as §1

The nature of data set [12]: Biodistribution in healthy human assessed as radioactive drug dose recovery in urine at 500 mg, po twice daily coadministered with ritonavir 200 mg, po twice daily for 21 days with additional single dose of 551 mg, po on day 7. In kind it is ADME, organism-based. The conditions noted are these: in vivo, 504 h.
A short description of data set [13]: Biodistribution in healthy human urine at 500 mg, po twice daily coadministered with ritonavir 200 mg, po twice daily for 21 days with additional single dose of 551 mg, po on day 7. The class given is ADME, organism-based. The conditions noted are these: in vivo, 504 h. In outline: as §1
Data set [14] can be described thus: Biodistribution in healthy human excreta at 500 mg, po twice daily coadministered with ritonavir 200 mg, po twice daily for 21 days with additional single dose of 551 mg, po on day 7. The class given is ADME, organism-based. To be noted: in vivo, 504 h. In outline: as §1
For data set [15], the system named is Plasma. Briefly: Biodistribution in healthy human plasma assessed as Tipranavir hydroxyl metabolite H-1 level at 500 mg, po twice daily coadministered with ritonavir 200 mg, po twice daily for 21 days with additional single dose of 551 mg, po on day 7 measured 3 hrs postdose. The class given is ADME, organism-based. To be noted: in vivo. In outline:
as §1

A short description of data set [16]: Biodistribution in healthy human urine assessed as Tipranavir glucuronidation conjugate H-3 level at 500 mg, po twice daily coadministered with ritonavir 200 mg, po twice daily for 21 days with additional single dose of 551 mg, po on day 7. The class given is ADME, organism-based. To be noted: in vivo, 504 h. In outline:
as §1

The subject of data set [17] is Homo sapiens. Briefly: Volume of distribution ( 0 to 12 hrs) in healthy human plasma at 500 mg, po twice daily coadministered with ritonavir 200 mg, po twice daily for 21 days with additional single dose of 551 mg, po on day 7. In kind it is ADME, organism-based. The conditions noted are these: in vivo. A digest of the protocol:
as §1

The test system of data set [18] is Homo sapiens. Briefly: Tlast ( 0 to infinity) in healthy human plasma at 500 mg, po twice daily coadministered with ritonavir 200 mg, po twice daily for 21 days with additional single dose of 551 mg, po on day 7. In kind it is ADME, organism-based. To be noted: in vivo, 504 h. In outline: as §1
Data set [19] relates to Homo sapiens. Briefly: Volume of distribution ( 0 to infinity) in healthy human plasma at 500 mg, po twice daily coadministered with ritonavir 200 mg, po twice daily for 21 days with additional single dose of 551 mg, po on day 7. The class given is ADME, organism-based. The conditions noted are these: in vivo, 504 h. In outline:
as §1

A short description of data set [20]: Biodistribution in healthy human urine assessed as Tipranavir hydroxyl metabolite H-1 level at 500 mg, po twice daily coadministered with ritonavir 200 mg, po twice daily for 21 days with additional single dose of 551 mg, po on day 7. In kind it is ADME, organism-based. To be noted: in vivo, 504 h. In outline:
as §1

Data set [21] can be described thus: Biodistribution in healthy human excreta assessed as Tipranavir oxidation metabolite H-2 level at 500 mg, po twice daily coadministered with ritonavir 200 mg, po twice daily for 21 days with additional single dose of 551 mg, po on day 7. The class given is ADME, organism-based. To be noted: in vivo, 504 h. In outline: as §1
Data set [22] is described as follows: Half life in healthy human at 500 mg, po twice daily coadministered with ritonavir 200 mg, po twice daily for 21 days with additional single dose of 551 mg, po on day 7. The class given is ADME, organism-based. The conditions noted are these: in vivo. In outline: as §1
Data set [23] has as its system Homo sapiens. Briefly: Volume of distribution in healthy human at 500 mg, po twice daily coadministered with ritonavir 200 mg, po twice daily for 21 days with additional single dose of 551 mg, po on day 7. In kind it is ADME, organism-based. The conditions noted are these: in vivo, 504 h. A digest of the protocol:
as §1

Data set [24] can be described thus: Drug level in healthy human at 500 mg, po twice daily coadministered with ritonavir 200 mg, po twice daily for 21 days with additional single dose of 551 mg, po on day 7 measured 12 hrs postdose. The conditions noted are these: plasma. In kind it is ADME, organism-based. In outline:
as §1

Data set [25] can be described thus: AUC (0 to 12 hrs) in healthy human at 500 mg, po twice daily coadministered with ritonavir 200 mg, po twice daily for 21 days with additional single dose of 551 mg, po on day 7. The class given is ADME, organism-based. Set-up: dose 500 mg, time < 12 hr, route oral. The conditions noted are these: plasma. A digest of the protocol: as §1
Data set [26] is described as follows: Cmax in healthy human at 500 mg, po twice daily coadministered with ritonavir 200 mg, po twice daily for 21 days with additional single dose of 551 mg, po on day 7. In kind it is ADME, organism-based. Set-up: dose 500 mg, route oral. The conditions noted are these: in vivo. A digest of the protocol: as §1
The nature of data set [27]: Tmax in healthy human at 500 mg, po twice daily coadministered with ritonavir 200 mg, po twice daily for 21 days with additional single dose of 551 mg, po on day 7. The class given is ADME, organism-based. To be noted: in vivo. In outline:
as §1

The nature of data set [28]: Clearance life in healthy human at 500 mg, po twice daily coadministered with ritonavir 200 mg, po twice daily for 21 days with additional single dose of 551 mg, po on day 7. In kind it is ADME, organism-based. To be noted: in vivo. A digest of the protocol:
as §1

In data set [29] the test system is Homo sapiens. Briefly: Toxicity in healthy human at 500 mg, po twice daily coadministered with ritonavir 200 mg, po twice daily for 21 days with additional single dose of 551 mg, po on day 7. The class given is organism-based. To be noted: in vivo, 504 h.

As for `CCC[C@@]1(CCc2ccccc2)CC(O)=C([14C@H](CC)c2cccc(NS(=O)(=O)c3ccc(C(F)(F)F)cn3)c2)C(=O)O1`, the Drug uptake in data set [1] came to 3.2 %ID; in data set [2], 3.2 %ID; in data set [3], 70.4%; with Plasma [6] it was 0.05 µg/mL; in data set [7], 0.5 %ID; in the data set on Homo sapiens [9], 75.3%. Moreover, the Drug uptake in data set [11] was 0.4 %ID; in [12], 4.59%; in [13] it was < 0.1 %ID; in data set [14], 53.5 %ID; with Plasma [15], 0.1 µg/mL; in [16] it was 0.5 %ID. For the same molecule, the Drug uptake is < 0.1 %ID in [20] and 0.4 %ID in data set [21]. Also, the Vd in the data set with Homo sapiens [4] is 15.68 L; in the data set with Homo sapiens [8], 44.23 L; with Homo sapiens [17] it was 8.32 L; in the data set on Homo sapiens [19], 32.47 L. Also, the maximum concentration (Cmax) with Homo sapiens [5] is 90.5 µM. Further, the figures for the Tlast with Homo sapiens [10] and with Homo sapiens [18] were 64 h and 90.67 h, respectively.
With `CCC[C@@]1(CCc2ccccc2)CC(O)=C([C@H](CC)c2cccc(NS(=O)(=O)c3ccc(C(F)(F)F)cn3)c2)C(=O)O1` [TIPRANAVIR], in [22], the half-life was 4.6 h. The Vd with Homo sapiens [23] is 9.6 L. The concentration at 12 h in data set [24] amounted to 25.9 µM. In [25], the AUC(0-t) at 12 h came to 657 µM·h. The Cmax in [26] is 99.4 µM. Also, the Tmax in data set [27] stood at 2.9 h. Also, in data set [28], the apparent clearance (CL/F) was 24.5 mL/min. Also, the Activity entry with Homo sapiens [29] is reported as “Non-toxic”.

By Cmax is commonly meant the maximum level reached in the sampled fluid or tissue. As usually defined, the half-life is the time in which the quantity being followed falls by half. Usually AUC(0-t) stands for exposure summed from dosing to a finite time, without extrapolation to infinity. As usually defined, the Tmax is the time at which the peak concentration occurs. For orientation: CL/F means clearance divided by bioavailability, as obtained after extravascular dosing.
